Compound activity from PubChem.
Yeast life ext – compounds extending yeast replicative lifespan, primary screen, S. cerevisiae, OD615; S. cerevisiae growth with nicotinamide; deaD strain in restrictive glucose medium; inhibition of the nicotinamide effect, % at 10 µM; 130,000 tested, 0.68% active; AID 775, 2007;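 active means inhibition above a set limit, placed 3 SD over the median of all compounds, cut at about 26% in these data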
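Assay system: engineered S. cerevisiae DeaD replicative-lifespan strain, galactose-grown log-phase cells; Buffer or medium: CSMM-D glucose medium, restrictive; Probe or stimulus: nicotinamide 1.5 mM; Compound: single dose 10 µM compound, 0.25% DMSO; Schedule: 4 h preincubation then 48 h treatment at 30 °C; Technique: OD615 measurement.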
Phagocytosis inh – inhibitors of macrophage phagocytosis, primary screen, imaging, J774A.1 cells, IgG beads. 110,000 tested, 0.07% active. J774A.1 macrophage IgG-bead phagocytosis. inhibition, % at 5 µM;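 active means inhibition above the mean of the plate negative controls plus 5 SD, cut at about 13% in these data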;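 further: phagocytic index as fraction of beads internalized from green versus red external bead signal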
MRP1 act – H69AR viability gain despite doxorubicin, primary screen, MRP-1 activator project, H69AR cells, CellTiter-Glo; viability rescue; viability increase, % at 10 µM; 140,000 tested, 0.61% active;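 active means viability gain under doxorubicin at or above a set limit, the compound median plus 3 SD, cut at about 4.7% in these data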;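 further: MRP-1 overexpressing cells given doxorubicin 25 µM after compound pretreatment; 18-22 h compound pretreatment then 72 h with doxorubicin before readout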
MRP resist rev – reversal of MRP1-mediated doxorubicin resistance, primary screen, H69AR cells, doxorubicin co-treatment. H69AR cells + 2 uM doxorubicin, CellTiter-Glo, 72 h. differential viability (reversal), % at 10 µM. 85,000 tested, 0.04% active. AID 602, 2007;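 active means viability drop by adding the cancer drug above about 55%, with treated viability meeting a 40% cutoff, limit read from the data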;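 further: larger differential means the compound sensitizes cells more to doxorubicin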
Yeast growth inh – growth inhibitors of yeast BB579 in restrictive medium, primary screen, yeast lifespan-shortening project, S. cerevisiae | AID 804, 2007 | inhibition, % at 10 µM | OD615, 48 h | 140,000 tested, 0.51% active;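 active means inhibition above a set limit, 3 SD over the mean compound inhibition, cut at about 44% in these data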
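Assay system: S. cerevisiae DeaD strain BB579 yeast. Medium: CSMM-D restrictive synthetic medium containing dextrose (glucose). Times: 4 h cell preincubation, 48 h compound exposure, 30 °C humidified. Signal: OD615 turbidity measurement. Benchmarks: positive control amphotericin B 10 µg/mL.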
SDO1 yeast rescue – growth rescue of sdo1-depleted yeast, primary screen, S. cerevisiae, bone marrow failure model; 140,000 tested, 0.21% active; z-score at 10 µM; S. cerevisiae sdo1-depleted JHY4D growth rescue, OD600 30 h; active compounds read high; pdr5 snq2 efflux-pump mutant strain; AID 817, 2007;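 active means z-score above 3 at both the 24 hr and the 30 hr optical density reads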
SDO1 rescue DR – SDO1-depleted yeast growth rescue, concentration-response, diseases of bone marrow failure, JHY4D, OD600. 440 tested, 44% active. S. cerevisiae JHY4D (SDO1-depleted) growth rescue, 30 h; active compounds read high; efflux-deficient strain, SNQ2 and PDR5 mutated. OD recovery (no concentration beside the values). AID 949, 2007. shares compounds with SDO1 yeast rescue;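 active means yeast growth recovered at 30 hours, either rising with dose fitted slope above 0.001 or with average optical density gain above 0.07, some results past the limit were not filed as active; inactive means growth falling with dose or no effect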
A number is an active result; - = inactive; . = no result shown. Hits are enriched below; roughly 2.1% of the tested compounds scored in any of these assays.

SMILES	Yeast life ext	Phagocytosis inh	MRP1 act	MRP resist rev	Yeast growth inh	SDO1 yeast rescue	SDO1 rescue DR
CCOC(=O)c1c(NC(=S)Nc2ccc(C)cc2)sc2c1CCC2	-	.	-	.	-	-	0.088
Cc1nn(-c2ccccc2)cc1C(=S)Nc1ccccc1	-	-	-	.	-	-	.
COCCn1c(SCC#N)nnc1-c1ccc(OC)cc1	.	.	-	-	-	9	-
CC(C)NC(=O)C1CCCN(S(C)(=O)=O)C1 (configuration not stated)	-	-	-	-	-	-	-
CCN1CCCC1CNC(=O)CCNC(=O)c1cc(OC)c(OC)c(OC)c1 (configuration not stated)	-	-	-	-	-	3.3	0.083
Cc1nc2ccc(NC(=O)Cc3ccsc3)cc2s1	-	-	-	-	-	-	.
CCOC(=O)C1C(=O)CC(C)(O)C(C(=O)OCC)C1c1ccccc1OC (configuration not stated)	-	-	-	-	-	-	.
CCOc1ccc(CC2CCC(=O)NC2=O)cc1 (configuration not stated)	-	-	-	.	-	-	.
Cn1c(=O)c2[nH]c(CN3CCN(Cc4ccccc4)CC3)nc2n(C)c1=O	-	-	-	-	-	-	.
COc1ccc(OC)c(-c2c3cc(O)c(=O)cc-3oc3cc(O)c(O)cc23)c1	-	-	-	.	63	5.7	-
O=[N+]([O-])c1ccc(N/N=C\c2ccccc2OCc2ccccc2)cc1	-	.	-	.	-	-	-
O=C(CN1CCc2ccccc2C1)c1cccs1	-	-	-	-	-	5.6	0.096
CCOC(=O)c1sc(=S)n(-c2ccc(C)cc2)c1SC	-	-	-	.	-	-	.
O=C(NCc1ccco1)c1ccc(Br)c(S(=O)(=O)N2CCCCC2)c1	-	-	-	-	-	4.7	0.072
NC(=O)[C@H]1CC2(CC(c3cccc(NC(=O)c4ccccc4)c3)=NO2)CN1C(=O)[C@H]1CCC(=O)N1 (some centres not stated)	-	.	-	.	-	-	.
Cc1cc(C)nc(SCC(=O)NC2=NN=C(c3ccc(Br)cc3)CS2)n1	-	.	-	.	-	-	0.083
CCOC(=O)C(=O)NNc1ccc(C)cc1	-	.	-	.	-	-	.
COc1ccc(Cl)cc1C(=O)Nc1nnn(C)n1	-	-	-	-	-	-	-
NC(=O)N/N=C\c1cc(Br)ccc1O	-	-	-	.	-	-	.
COC(=O)c1cccc(NC(=O)c2ccc3c(c2)C(=O)N(CC2CCCO2)C3=O)c1 (configuration not stated)	-	.	-	-	-	-	-
Cc1ccccc1N1CCN(C(=O)CN2C(=O)c3ccccc3C2=O)CC1	-	-	-	-	-	7.4	0.075
CCOC(=O)c1nonc1NC(C)=O	.	.	-	-	-	-	.
O=C(NCc1ccccc1Cl)c1ccccc1CCc1ccccc1	32	-	-	.	-	7.1	0.082
CCOc1ccc(N(CC(=O)NCc2ccccc2)S(C)(=O)=O)cc1	-	-	-	-	-	5.5	0.086
CCCc1nnc(SCC(=O)N2CCCC2)n1CC1CCCO1 (configuration not stated)	-	-	-	-	-	3.2	-
Cc1nnc(NC(=O)CSc2ncnc3c2cnn3-c2ccccc2C)s1	-	.	-	.	-	-	-
